Laboratory results as given in ChEMBL document CHEMBL1152956, “Synthesis and cytotoxic activity of 5,6-heteroaromatically annulated pyridine-2,4-diamines” (Bioorg Med Chem, 2009).

System: RT-4
Assay: Growth inhibition of human RT4 cells at 20 uM after 96 hrs by crystal violet staining
Type: functional
Details: RT-4, 96 h, read-out: GI
Summary of the method: (§1)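 This was a single-concentration screen. Actively dividing cells had 96 h continuous exposure to compound diluted 1000-fold from a DMSO solution into medium. Cells were fixed with glutaraldehyde and stained with crystal violet. Bound dye was redissolved in 70% ethanol and read at OD 570 nm. Growth inhibition was expressed against untreated controls.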

SMILES | inhibition of growth at 20 µM [%]
Cc1nc2nc(N(C)C)cc(N)c2cc1-c1ccccc1 | < 50
Cc1oc2nc(N(C)C)cc(N)c2c1C | < 50
CN(C)c1cc(N)c2c(n1)[nH]c1ccccc12 | < 50
CN(C)c1cc(N)c2c(-c3ccccc3)c(-c3ccccc3)n(Cc3ccccc3)c2n1 | < 50
CCOC(OCC)n1c2ccccc2c2c(N)cc(N(C)C)nc21 | < 50
CN(C)c1cc(N)c2c(-c3ccccc3)c(-c3ccccc3)oc2n1 | < 50

System: A-427
Assay: Growth inhibition of human A427 cells at 20 uM after 96 hrs by crystal violet staining
Type: functional
Details: A-427, 96 h, read-out: GI
Summary of the method: as §1

SMILES | inhibition of growth at 20 µM [%]
Cc1oc2nc(N(C)C)cc(N)c2c1C | < 50
CN(C)c1cc(N)c2c(n1)[nH]c1ccccc12 | < 50
CCOC(OCC)n1c2ccccc2c2c(N)cc(N(C)C)nc21 | < 50

System: 5637
Assay: Growth inhibition of human 5637 cells at 20 uM after 96 hrs by crystal violet staining
Type: functional
Details: Homo sapiens, 5637, 96 h; read-out: GI
Summary of the method: as §1

SMILES | inhibition of growth at 20 µM [%]
Cc1nc2nc(N(C)C)cc(N)c2cc1-c1ccccc1 | < 50
Cc1oc2nc(N(C)C)cc(N)c2c1C | < 50
CN(C)c1cc(N)c2c(n1)[nH]c1ccccc12 | < 50
CN(C)c1cc(N)c2c(-c3ccccc3)c(-c3ccccc3)n(Cc3ccccc3)c2n1 | < 50
CCOC(OCC)n1c2ccccc2c2c(N)cc(N(C)C)nc21 | < 50

System: MCF7
Assay: Cytotoxicity against human MCF7 cells after 96 hrs by crystal violet staining
Type: functional, cell-based
Details: MCF7, 96 h
Summary of the method: (§2)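 Compounds were held as 20 mM DMSO stocks at -20 °C and serially diluted in DMSO to working solutions of 20, 10, 5.0, 2.50, 1.25 and […]. Five of these were diluted 1000-fold into medium, with DMSO-only controls. Dividing cells had 96 h continuous exposure, then glutaraldehyde fixation and crystal violet staining. Dye was redissolved in 70% ethanol and read at OD 570 nm. IC50 came from linear regression of log dose–response curves.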

SMILES | IC50 [µM]
Cc1nc2nc(N(C)C)cc(N)c2cc1-c1ccccc1 | > 20
Cc1oc2nc(N(C)C)cc(N)c2c1C | > 20
CN(C)c1cc(N)c2c(n1)[nH]c1ccccc12 | > 20
CN(C)c1cc(N)c2c(-c3ccccc3)c(-c3ccccc3)n(Cc3ccccc3)c2n1 | > 20
CCOC(OCC)n1c2ccccc2c2c(N)cc(N(C)C)nc21 | > 20
CN(C)c1cc(N)c2c(-c3ccccc3)c(-c3ccccc3)oc2n1 | 18.8

System: not listed separately
Assay: Cytotoxicity against human LCLC-103H cells after 96 hrs by crystal violet staining
Type: functional, cell-based
Details: not given
Summary of the method: as §2

SMILES | IC50 [µM]
Cc1nc2nc(N(C)C)cc(N)c2cc1-c1ccccc1 | > 20
Cc1oc2nc(N(C)C)cc(N)c2c1C | > 20
CN(C)c1cc(N)c2c(n1)[nH]c1ccccc12 | > 20
CN(C)c1cc(N)c2c(-c3ccccc3)c(-c3ccccc3)n(Cc3ccccc3)c2n1 | > 20
CCOC(OCC)n1c2ccccc2c2c(N)cc(N(C)C)nc21 | > 20
CN(C)c1cc(N)c2c(-c3ccccc3)c(-c3ccccc3)oc2n1 | > 20

System: DAN-G
Assay: Cytotoxicity against human DAN-G cells after 96 hrs by crystal violet staining
Type: functional, cell-based
Details: not given
Summary of the method: as §2

SMILES | IC50 [µM]
Cc1nc2nc(N(C)C)cc(N)c2cc1-c1ccccc1 | > 20
Cc1oc2nc(N(C)C)cc(N)c2c1C | > 20
CN(C)c1cc(N)c2c(n1)[nH]c1ccccc12 | > 20
CN(C)c1cc(N)c2c(-c3ccccc3)c(-c3ccccc3)n(Cc3ccccc3)c2n1 | > 20
CCOC(OCC)n1c2ccccc2c2c(N)cc(N(C)C)nc21 | > 20
CN(C)c1cc(N)c2c(-c3ccccc3)c(-c3ccccc3)oc2n1 | > 20

System: RT-4
Assay: Cytotoxicity against human RT4 cells after 96 hrs by crystal violet staining
Type: functional, cell-based
Details: RT-4, 96 h
Summary of the method: as §2

SMILES | IC50 [µM]
Cc1nc2nc(N(C)C)cc(N)c2cc1-c1ccccc1 | > 20
Cc1oc2nc(N(C)C)cc(N)c2c1C | > 20
CN(C)c1cc(N)c2c(n1)[nH]c1ccccc12 | > 20
CN(C)c1cc(N)c2c(-c3ccccc3)c(-c3ccccc3)n(Cc3ccccc3)c2n1 | > 20
CCOC(OCC)n1c2ccccc2c2c(N)cc(N(C)C)nc21 | > 20
CN(C)c1cc(N)c2c(-c3ccccc3)c(-c3ccccc3)oc2n1 | > 20

System: A-427
Assay: Cytotoxicity against human A427 cells after 96 hrs by crystal violet staining
Type: functional, cell-based
Details: A-427, 96 h
Summary of the method: as §2

SMILES | IC50 [µM]
Cc1oc2nc(N(C)C)cc(N)c2c1C | > 20
CN(C)c1cc(N)c2c(n1)[nH]c1ccccc12 | > 20
CCOC(OCC)n1c2ccccc2c2c(N)cc(N(C)C)nc21 | > 20
CN(C)c1cc(N)c2c(-c3ccccc3)c(-c3ccccc3)oc2n1 | 14.6

System: 5637
Assay: Cytotoxicity against human 5637 cells after 96 hrs by crystal violet staining
Type: functional, cell-based
Details: Homo sapiens, 5637, 96 h
Summary of the method: as §2

SMILES | IC50 [µM]
Cc1nc2nc(N(C)C)cc(N)c2cc1-c1ccccc1 | > 20
Cc1oc2nc(N(C)C)cc(N)c2c1C | > 20
CN(C)c1cc(N)c2c(n1)[nH]c1ccccc12 | > 20
CN(C)c1cc(N)c2c(-c3ccccc3)c(-c3ccccc3)n(Cc3ccccc3)c2n1 | > 20
CCOC(OCC)n1c2ccccc2c2c(N)cc(N(C)C)nc21 | > 20
CN(C)c1cc(N)c2c(-c3ccccc3)c(-c3ccccc3)oc2n1 | 14.9

System: not listed separately
Assay: Growth inhibition of human LCLC-103H cells at 20 uM after 96 hrs by crystal violet staining
Type: functional
Details: read-out: GI
Summary of the method: as §1

SMILES | inhibition of growth at 20 µM [%]
Cc1nc2nc(N(C)C)cc(N)c2cc1-c1ccccc1 | < 50
Cc1oc2nc(N(C)C)cc(N)c2c1C | < 50
CN(C)c1cc(N)c2c(n1)[nH]c1ccccc12 | < 50
CN(C)c1cc(N)c2c(-c3ccccc3)c(-c3ccccc3)n(Cc3ccccc3)c2n1 | < 50
CCOC(OCC)n1c2ccccc2c2c(N)cc(N(C)C)nc21 | < 50
CN(C)c1cc(N)c2c(-c3ccccc3)c(-c3ccccc3)oc2n1 | < 50

System: DAN-G
Assay: Growth inhibition of human DAN-G cells at 20 uM after 96 hrs by crystal violet staining
Type: functional
Details: read-out: GI
Summary of the method: as §1

SMILES | inhibition of growth at 20 µM [%]
Cc1nc2nc(N(C)C)cc(N)c2cc1-c1ccccc1 | < 50
Cc1oc2nc(N(C)C)cc(N)c2c1C | < 50
CN(C)c1cc(N)c2c(n1)[nH]c1ccccc12 | < 50
CN(C)c1cc(N)c2c(-c3ccccc3)c(-c3ccccc3)n(Cc3ccccc3)c2n1 | < 50
CCOC(OCC)n1c2ccccc2c2c(N)cc(N(C)C)nc21 | < 50
CN(C)c1cc(N)c2c(-c3ccccc3)c(-c3ccccc3)oc2n1 | < 50

System: MCF7
Assay: Growth inhibition of human MCF7 cells at 20 uM after 96 hrs by crystal violet staining
Type: functional
Details: MCF7, 96 h, read-out: GI
Summary of the method: as §1

SMILES | inhibition of growth at 20 µM [%]
Cc1nc2nc(N(C)C)cc(N)c2cc1-c1ccccc1 | < 50
Cc1oc2nc(N(C)C)cc(N)c2c1C | < 50
CN(C)c1cc(N)c2c(n1)[nH]c1ccccc12 | < 50
CN(C)c1cc(N)c2c(-c3ccccc3)c(-c3ccccc3)n(Cc3ccccc3)c2n1 | < 50
CCOC(OCC)n1c2ccccc2c2c(N)cc(N(C)C)nc21 | < 50
